# Results as given in ChEMBL document CHEMBL1131239, “Orally active benzamide antipsychotic agents with affinity for dopamine D2, serotonin 5-HT1A, and adrenergic alpha1 receptors” (J Med Chem, 1998).
# Tests used:
# [1] = biological target: T1, 5-hydroxytryptamine receptor 1A (Rattus norvegicus, UniProt P19327); test: Compound was evaluated for its binding affinity against 5-hydroxytryptamine 1A receptor from rat cerebral cortex; assay type: tissue-based
# T1 sequence (P19327 whole entry): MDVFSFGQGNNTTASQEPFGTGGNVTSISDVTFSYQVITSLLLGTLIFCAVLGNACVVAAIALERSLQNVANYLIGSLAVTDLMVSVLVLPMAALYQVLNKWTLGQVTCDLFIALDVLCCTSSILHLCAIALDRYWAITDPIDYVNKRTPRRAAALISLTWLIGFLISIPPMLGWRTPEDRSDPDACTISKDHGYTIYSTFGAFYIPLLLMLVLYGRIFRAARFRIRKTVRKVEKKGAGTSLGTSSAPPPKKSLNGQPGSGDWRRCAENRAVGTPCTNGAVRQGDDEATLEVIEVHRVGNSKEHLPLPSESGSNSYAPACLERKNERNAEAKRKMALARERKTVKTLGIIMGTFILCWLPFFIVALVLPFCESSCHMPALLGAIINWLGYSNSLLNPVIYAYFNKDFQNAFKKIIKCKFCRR
# [2] = biological target: T2, Adrenergic receptor alpha-1 (Rattus norvegicus, UniProt P15823+P23944+P43140); test: Binding affinity against Alpha-1 adrenergic receptor from rat cerebral cortex; assay type: tissue-based
# T2 sequence (P15823 whole entry): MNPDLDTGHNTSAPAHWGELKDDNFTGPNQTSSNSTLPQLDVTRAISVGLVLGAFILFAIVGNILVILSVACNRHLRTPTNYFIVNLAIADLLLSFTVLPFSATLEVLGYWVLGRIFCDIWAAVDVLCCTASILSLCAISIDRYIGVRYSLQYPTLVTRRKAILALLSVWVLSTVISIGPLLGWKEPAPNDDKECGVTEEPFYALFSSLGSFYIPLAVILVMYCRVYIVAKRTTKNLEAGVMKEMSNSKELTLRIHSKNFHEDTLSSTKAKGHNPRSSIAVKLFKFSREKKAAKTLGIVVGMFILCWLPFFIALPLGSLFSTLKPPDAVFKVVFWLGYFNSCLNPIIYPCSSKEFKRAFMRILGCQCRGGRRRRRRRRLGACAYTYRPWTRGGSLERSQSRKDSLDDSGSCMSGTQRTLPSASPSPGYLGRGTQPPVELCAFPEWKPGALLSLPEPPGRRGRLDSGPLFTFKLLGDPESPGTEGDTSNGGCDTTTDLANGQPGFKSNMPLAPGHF
# T2 sequence (P23944 whole entry): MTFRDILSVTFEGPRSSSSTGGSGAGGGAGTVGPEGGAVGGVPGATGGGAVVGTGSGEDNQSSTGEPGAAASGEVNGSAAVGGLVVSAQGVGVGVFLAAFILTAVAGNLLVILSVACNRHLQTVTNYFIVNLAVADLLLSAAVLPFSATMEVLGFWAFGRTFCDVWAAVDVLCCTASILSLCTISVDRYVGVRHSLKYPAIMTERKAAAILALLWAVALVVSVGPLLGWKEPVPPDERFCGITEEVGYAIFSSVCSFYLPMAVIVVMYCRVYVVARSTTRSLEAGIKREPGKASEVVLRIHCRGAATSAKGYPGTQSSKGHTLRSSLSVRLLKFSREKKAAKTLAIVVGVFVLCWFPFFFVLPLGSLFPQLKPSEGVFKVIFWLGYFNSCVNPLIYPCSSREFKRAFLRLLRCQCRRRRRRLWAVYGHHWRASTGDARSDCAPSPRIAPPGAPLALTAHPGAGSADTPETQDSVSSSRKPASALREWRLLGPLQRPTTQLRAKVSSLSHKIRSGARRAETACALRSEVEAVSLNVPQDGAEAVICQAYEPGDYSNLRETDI
# T2 sequence (P43140 whole entry): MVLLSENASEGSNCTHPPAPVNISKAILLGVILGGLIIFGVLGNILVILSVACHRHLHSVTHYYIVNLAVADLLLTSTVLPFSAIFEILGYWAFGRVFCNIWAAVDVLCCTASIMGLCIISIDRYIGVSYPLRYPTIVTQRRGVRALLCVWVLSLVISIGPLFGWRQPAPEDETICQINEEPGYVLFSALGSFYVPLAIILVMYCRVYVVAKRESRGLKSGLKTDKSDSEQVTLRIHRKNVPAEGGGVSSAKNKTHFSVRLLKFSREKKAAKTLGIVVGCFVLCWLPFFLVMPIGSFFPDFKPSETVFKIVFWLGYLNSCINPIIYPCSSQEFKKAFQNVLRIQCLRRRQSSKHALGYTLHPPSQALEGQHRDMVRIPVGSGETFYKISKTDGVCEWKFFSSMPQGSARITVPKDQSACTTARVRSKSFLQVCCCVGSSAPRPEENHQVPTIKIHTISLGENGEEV
# Rattus norvegicus [3] = test: compound was tested for antipsychotic activity by conditioned avoidance response(CAR) assay in rats with a pretreatment period of 30 min upon intra peritoneal administration at a concentration of 1 mg/kg.; assay type: functional
# In short: (§1)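 Trained rats (N = 4) were run in 1-h sessions on two consecutive days, with the experimenter blind to drug and dose. Fed rats had food and water until placed in the test chambers. Fasted rats had no food overnight before the experiment.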
# Rattus norvegicus [4] = test: compound was tested for antipsychotic activity by conditioned avoidance response(CAR) assay in rats with a pretreatment period of 30 min upon intra peritoneal administration at a concentration of 5 mg/kg.; assay type: functional
# In short: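 Rat conditioned avoidance test modified from Martin et al. Trained rats (N = 4) were run in 1-h sessions on two consecutive days. Fed animals had food and water until placed in the test chambers. Dosing was ip with 30 min pretreatment, and activity was expressed as percent inhibition at the stated dose.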
# Rattus norvegicus [5] = test: compound was tested for antipsychotic activity by conditioned avoidance response(CAR) assay in rats with a pretreatment period of 60 min upon peroral administration at a concentration of 20 mg/kg.; assay type: functional; conditions: route oral; in short: as §1
# Rattus norvegicus [6] = test: Percent catalepsy in male Spargue-Dawley rat at pretreatment time 60 mins and administered ip at dose 50 mg/kg; assay type: functional; conditions: route intraperitoneal
# In short: (§2)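 Catalepsy in rats, groups of five per drug treatment, scored blind to drug and dose. Each session included a saline or vehicle negative control and a haloperidol 2 mg/kg positive control. Deaths during the experiment were recorded in the catalepsy column as number dead out of five.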
# Rattus norvegicus [7] = test: compound was tested for antipsychotic activity by conditioned avoidance response(CAR) assay in rats with a pretreatment period of 240 min upon peroral administration; assay type: functional; conditions: po; in short: as §1
# Rattus norvegicus [8] = test: compound was tested for antipsychotic activity by conditioned avoidance response(CAR) assay in rats with a pretreatment period of 30 min upon intra peritoneal administration.; assay type: functional; in short: as §1
# Rattus norvegicus [9] = test: compound was tested for antipsychotic activity by conditioned avoidance response(CAR) assay in rats with a pretreatment period of 60 min upon peroral administration; assay type: functional; conditions: po; in short: as §1
# Rattus norvegicus [10] = test: Percent catalepsy in male Spargue-Dawley rat at pretreatment time 60 mins and when administered ip at dose 50 mg/kg (1/5L denotes that one rat out of five died during the course of experiment); assay type: functional; conditions: route intraperitoneal
# In short: (§3)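 Catalepsy scored in groups of five rats per drug treatment, with the experimenter blind to drug and dose, in a quiet room. Each session included two control groups: saline (or vehicle) as negative control and haloperidol 2 mg/kg as positive control. Deaths during the experiment were recorded as lethality (e.g., 3/5L) in place of percent catalepsy.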
# Rattus norvegicus [11] = test: compound was tested for antipsychotic activity by conditioned avoidance response(CAR) assay in rats with a pretreatment period of 120 min upon peroral administration; assay type: functional; conditions: po; in short: as §1
# Rattus norvegicus [12] = test: compound was tested for antipsychotic activity by conditioned avoidance response(CAR) assay in rats with a pretreatment period of 30 min upon intra peritoneal administration; assay type: functional; in short: as §1
# Rattus norvegicus [13] = test: compound was tested for antipsychotic activity by conditioned avoidance response(CAR) assay in rats with a pretreatment period of 30 min upon peroral administration; assay type: functional; conditions: po; in short: as §1
# Rattus norvegicus [14] = test: Percent catalepsy in male Spargue-Dawley rat at pretreatment time 240 mins and when administered ip at dose 100 mg/kg (3/5L denotes that three rats out of five died during the course of experiment); assay type: functional; conditions: route intraperitoneal; in short: as §3
# Rattus norvegicus [15] = test: Percent catalepsy in male Spargue-Dawley rat at pretreatment time 240 mins and when administered ip at dose 50 mg/kg; assay type: functional; conditions: route intraperitoneal; in short: as §2
# Rattus norvegicus [16] = test: Percent catalepsy in male Spargue-Dawley rat at pretreatment time 240 mins and when administered po at dose 250 mg/kg; assay type: functional; in short: as §2
# Rattus norvegicus [17] = test: Percent catalepsy in male Spargue-Dawley rat at pretreatment time 60 mins and when administered ip at dose 50 mg/kg; assay type: functional; conditions: route intraperitoneal; in short: as §2
# Rattus norvegicus [18] = test: Percent catalepsy in male Spargue-Dawley rat at pretreatment time 60 mins and when administered po at dose 250 mg/kg; assay type: functional; in short: as §2
# Rattus norvegicus [19] = test: compound was tested for antipsychotic activity by conditioned avoidance response(CAR) assay in rats with a pretreatment period of 60 min upon peroral administration. Values in brackets indicates 95% confidence limits for ED50; assay type: functional; conditions: po
# In short: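 Rats trained in conditioned avoidance were run in a 1-h session on two consecutive days (N = 4). The read-out was reduction of the conditioned response to a disagreeable stimulus. Oral dosing was 60 min before testing. Fed rats had food and water until placed in the test chambers; fasted rats had no food overnight before the experiment.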
# Rattus norvegicus [20] = test: compound was tested for antipsychotic activity by conditioned avoidance response(CAR) assay in rats with a pretreatment period of 60 min upon peroral administration.; assay type: functional; conditions: po; in short: as §1
# Rattus norvegicus [21] = test: Percent catalepsy in male Spargue-Dawley rat at pretreatment time 240 mins and administered ip at dose 50 mg/kg; assay type: functional; conditions: route intraperitoneal; in short: as §2
# Rattus norvegicus [22] = test: compound was tested for antipsychotic activity by conditioned avoidance response(CAR) assay in rats and pretreatment period of 60 min upon peroral administration; assay type: functional; conditions: po; in short: as §1
compound,measurement,setting,value
CC(=O)N(C)C(=O)c1cccc(CN2CCN(c3ccccc3OC(C)C)CC2)c1,Ki,[1],3.3 nM
same,Ki,[2],388 nM
same,inhibition in vivo at 1 mg/kg,Rattus norvegicus [3],-9.6%
same,inhibition in vivo at 5 mg/kg,Rattus norvegicus [4],-94.5%
same,inhibition in vivo at 20 mg/kg,Rattus norvegicus [5],-1.6%
COc1ccccc1N1CCN(Cc2cccc(C(=O)N3CCCCCC3)c2)CC1,Ki,[1],0.46 nM
same,Ki,[2],4.7 nM
same,inhibition in vivo at 5 mg/kg,Rattus norvegicus [4],-94.6%
same,Catalepsy,Rattus norvegicus [6],70%
CC(C)Oc1ccccc1C1CCN(Cc2cccc(C(=O)N3CCCCC3)c2)CC1,Ki,[2],2.2 nM
same,ED50,Rattus norvegicus [7],7.93 mg/kg
same,ED50,Rattus norvegicus [8],0.75 mg/kg
same,ED50,Rattus norvegicus [9],7.69 mg/kg
same,Catalepsy,Rattus norvegicus [10],26.3%
CC(C)Oc1ccccc1N1CCN(Cc2cccc(C(=O)N3CCCCCC3)c2)CC1,Ki,[1],0.6 nM
same,Ki,[2],2.1 nM
same,ED50,Rattus norvegicus [11],15.4 mg/kg
same,ED50,Rattus norvegicus [12],0.85 mg/kg
same,ED50,Rattus norvegicus [13],3.32 mg/kg
same,ED50,Rattus norvegicus [9],11.9 mg/kg
same,Catalepsy,Rattus norvegicus [14],0%
same,Catalepsy,Rattus norvegicus [15],24.1%
same,Catalepsy,Rattus norvegicus [16],15.5%
same,Catalepsy,Rattus norvegicus [17],27.8%
same,Catalepsy,Rattus norvegicus [18],32.5%
O=C(CCCN1CCC(O)(c2ccc(Cl)cc2)CC1)c1ccc(F)cc1 [HALOPERIDOL],ED50,Rattus norvegicus [19],0.31 mg/kg
CC(C)Oc1ccccc1N1CCN(Cc2cccc(C(=O)N3CCCCC3)c2)CC1 [MAZAPERTINE],ED50,Rattus norvegicus [11],26 mg/kg
same,ED50,Rattus norvegicus [13],14.5 mg/kg
same,ED50,Rattus norvegicus [9],3.35 mg/kg
same,ED50,Rattus norvegicus [20],11 mg/kg
same,Catalepsy,Rattus norvegicus [21],47.8%
same,Catalepsy,Rattus norvegicus [6],32.4%
CC(C)Oc1ccccc1N1CCN(Cc2ccc(CN3CCCCC3=O)n2C)CC1 [RWJ-25730],ED50,Rattus norvegicus [22],34.7 mg/kg
